# ChEMBL document CHEMBL4400568, “The design of 1,4-naphthoquinone derivatives and mechanisms underlying apoptosis induction through ROS-dependent MAPK/Akt/STAT3 pathways in human lung cancer cells” (Bioorg Med Chem, 2019)
# Activity calls are given as the source filed them. The rule behind the calls is not given here.
# Columns and labels:
# A549 [1] = assay: Induction of apoptosis in human A549 cells assessed as late apoptotic cells at 3 uM in presence of NAC by Annexin V-FITC/propidium iodide staining-based flow cytometric analysis (reference value: 0.22%); assay type: functional
# [2] = biological target: T1, MAP kinase p38 (Homo sapiens) (UniProt O15264+Q15759+Q16539+P53778); assay: Modulation of p38 MAPK in human A549 cells assessed as increase in cleaved caspase-3 level measured after 24 hrs in presence of p38 inhibitor SB203580 by Western blot analysis; assay type: cell-based
# In short: (§1)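 A549 cells pre-incubated for 30 min with 12.1 μM kinase inhibitor: SB203580 (p38), SP600125 (JNK), FR180204 (ERK) or LY10249 (Akt). Compound treatment followed for 24 h. Lysates (30 μg protein) analysed by 12% SDS-PAGE and nitrocellulose immunoblot with HRP detection. Three independent experiments, mean ± SD.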
# A549 [3] = assay: Cytotoxicity against human A549 cells assessed as reduction in cell viability after 24 hrs by MTT assay; assay type: functional, cell-based; conditions: A549, 24 h
# In short: (§2)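 Log-phase cells seeded at 1 × 10⁴ per well. Lung cancer lines (A549, NCI-H23, NCI-H460) and normal lines (IMR-90, QSG-7701, HEK-293A) each exposed to 1, 3, 10, 30 and 100 μM for 24 h. MTT (5 mg/mL stock) added for 2 h at 37°C, formazan dissolved in DMSO, absorbance read at 490 nm. Three independent experiments, mean ± SD.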
# A549 [4] = assay: Induction of apoptosis in human A549 cells assessed as increase in Bad levels at 3 uM after 24 hrs by Western blot analysis; assay type: functional, cell-based
# In short: (§3)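 A549 cells exposed to 3 μM for 3, 6, 12 or 24 h; where NAC is used, 10 mM NAC is added 30 min before 24 h treatment. Lysate protein (30 μg) is run on 12% SDS-PAGE, blotted to nitrocellulose, blocked in 5% milk, primary antibody overnight at 4°C, then HRP anti-IgG. β-actin loading control; densitometry; three independent experiments, mean ± SD.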
# [5] = biological target: RAC-alpha serine/threonine-protein kinase (Homo sapiens) (UniProt P31749); assay: Inhibition of AKT phosphorylation in human A549 cells at 3 uM measured after 24 hrs in presence of NAC by Western blot analysis; assay type: cell-based
# Chain of RAC-alpha serine/threonine-protein kinase (Homo sapiens) (P31749 whole entry): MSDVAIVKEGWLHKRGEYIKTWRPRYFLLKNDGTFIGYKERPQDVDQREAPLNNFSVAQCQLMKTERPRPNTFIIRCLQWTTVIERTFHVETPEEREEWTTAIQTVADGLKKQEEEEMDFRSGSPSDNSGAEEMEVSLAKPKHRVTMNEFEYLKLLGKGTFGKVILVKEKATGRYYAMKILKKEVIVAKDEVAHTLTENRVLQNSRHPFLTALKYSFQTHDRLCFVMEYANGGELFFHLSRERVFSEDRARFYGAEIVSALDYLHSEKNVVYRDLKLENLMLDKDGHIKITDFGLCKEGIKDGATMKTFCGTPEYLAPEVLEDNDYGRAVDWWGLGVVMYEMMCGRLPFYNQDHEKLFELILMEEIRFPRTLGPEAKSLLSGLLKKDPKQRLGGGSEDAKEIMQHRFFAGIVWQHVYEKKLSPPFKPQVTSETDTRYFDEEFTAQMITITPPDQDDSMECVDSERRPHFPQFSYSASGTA
# In short: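 A549 cells pretreated with 10 mM NAC for 30 min, then exposed to compound for 24 h. Lysate protein (30 μg) resolved on 12% SDS-PAGE and transferred to nitrocellulose. Probed with primary antibodies overnight at 4°C, then HRP secondary. Band densities from three independent experiments, mean ± SD.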
# A549 [6] = assay: Induction of apoptosis in human A549 cells assessed as increase in cleaved PARP at 3 uM measured after 24 hrs in presence of NAC by Western blot analysis; assay type: functional, cell-based; in short: as §3
# [7] = biological target: T2, c-Jun N-terminal kinase, JNK (Homo sapiens) (UniProt P45983+P53779+P45984); assay: Activation of JNK phosphorylation in human A549 cells at 3 uM after 24 hrs in presence of NAC by Western blot analysis; assay type: cell-based; in short: as §3
# [8] = biological target: RAC-alpha serine/threonine-protein kinase (Homo sapiens) (UniProt P31749); assay: Modulation of AKT in human A549 cells assessed as increase in p27 levels measured after 24 hrs in presence of Akt inhibitor-LY10249 by Western blot analysis; assay type: cell-based; in short: as §1
# A549 [9] = assay: Induction of apoptosis in human A549 cells assessed as late apoptotic cells at 3 uM after 12 hrs by Annexin V-FITC/propidium iodide staining-based flow cytometric analysis (reference value: 4.52%); assay type: functional
# A549 [10] = assay: Induction of ROS generation in human A549 cells assessed as intracellular ROS level at 3 uM after 12 hrs by DCFH-DA staining-based flow cytometric analysis (reference value: 51.8%); assay type: functional
# In short: (§4)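 A549 cells loaded with DCFH-DA (10 μM per legend) for 30 min, then exposed to 3 μM at 37°C for 3, 6, 12 or 24 h. After two PBS washes, intracellular fluorescence is quantified by flow cytometry. Three independent experiments, mean ± SD.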
# A549 [11] = assay: Cell cycle arrest in human A549 cells assessed as accumulation of cells at S phase at 3 uM after 12 hrs by propidium iodide staining-based flow cytometric analysis (reference value: 13.85%); assay type: functional
# A549 [12] = assay: Cell cycle arrest in human A549 cells assessed as increase in p27 levels at 3 uM by Western blot analysis; assay type: functional, cell-based; conditions: TDE = time-dependent effect; in short: as §3
# A549 [13] = assay: Cell cycle arrest in human A549 cells assessed as accumulation of cells at G1 phase at 3 uM by propidium iodide staining-based flow cytometric analysis; assay type: functional; conditions: TDE = time-dependent effect
# [14] = biological target: T1, MAP kinase p38 (Homo sapiens); assay: Activation of p38 phosphorylation in human A549 cells at 3 uM after 24 hrs in presence of NAC by Western blot analysis; assay type: cell-based; in short: as §3
# [15] = Cytotoxicity against human QSG7701 cells assessed as reduction in cell viability after 24 hrs by MTT assay; assay type: cell-based; in short: as §2
# NCI-H460 = assay: Cytotoxicity against human NCI-H460 cells assessed as reduction in cell viability after 24 hrs by MTT assay; assay type: functional, cell-based; in short: as §2
# A549 [16] = assay: Induction of ROS generation in human A549 cells assessed as intracellular ROS level at 3 uM after 6 hrs by DCFH-DA staining-based flow cytometric analysis (reference value: 51.8%); assay type: functional; in short: as §4
# A549 [17] = assay: Inhibition of ERK in human A549 cells assessed as decrease in STAT3 phosphorylation at 3 uM after 3 to 24 hrs by Western blot analysis; assay type: cell-based
# In short: (§5)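 A549 cells exposed to 3 μM for 3, 6, 12 or 24 h. Lysate protein (30 μg) run on 12% SDS-PAGE and blotted to nitrocellulose. Membranes blocked in 5% skim milk, primary antibodies at 4°C overnight, then HRP anti-IgG secondary for 1 h at room temperature. β-actin was the internal control. Bands quantified by densitometry; three independent experiments, mean ± SD.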
# A549 [18] = assay: Cell cycle arrest in human A549 cells assessed as accumulation of cells at G1 phase at 3 uM after 3 hrs by propidium iodide staining-based flow cytometric analysis (reference value: 57.65%); assay type: functional
# A549 [19] = assay: Cell cycle arrest in human A549 cells assessed as accumulation of cells at S phase at 3 uM after 3 hrs by propidium iodide staining-based flow cytometric analysis (reference value: 13.85%); assay type: functional
# [20] = biological target: RAC-alpha serine/threonine-protein kinase (Homo sapiens) (UniProt P31749); assay: Inhibition of AKT phosphorylation in human A549 cells at 3 uM by Western blot analysis; assay type: cell-based; conditions: TDE = time-dependent effect; in short: as §5
# A549 [21] = assay: Modulation of ERK in human A549 cells assessed as decrease in STAT3 phosphorylation measured after 24 hrs in presence of ERK inhibitor FR180204 by Western blot analysis; assay type: cell-based
# [22] = biological target: T2, c-Jun N-terminal kinase, JNK (Homo sapiens); assay: Activation of JNK phosphorylation in human A549 cells at 3 uM after 3 to 24 hrs by Western blot analysis; assay type: cell-based; in short: as §3
# [23] = Cytotoxicity against HEK293A cells assessed as reduction in cell viability after 24 hrs by MTT assay; assay type: cell-based; conditions: human, hek293-a; in short: as §2
# A549 [24] = assay: Cell cycle arrest in human A549 cells assessed as accumulation of cells at S phase at 3 uM after 6 hrs by propidium iodide staining-based flow cytometric analysis (reference value: 13.85%); assay type: functional
# A549 [25] = assay: Induction of apoptosis in human A549 cells assessed as early apoptotic cells at 3 uM after 3 hrs by Annexin V-FITC/propidium iodide staining-based flow cytometric analysis (reference value: 2.73%); assay type: functional
Compound,Activity (A549 [1]),Activity [2],IC50 (A549 [3]),Activity (A549 [4]),inhibition [5],Activity (A549 [6]),Activity [7],Activity [8],Activity (A549 [9]),Activity (A549 [10]),Activity (A549 [11]),Activity (A549 [12]),Activity (A549 [13]),Activity [14],Activity [15],Activity (NCI-H460),Activity (A549 [16]),inhibition (A549 [17]),Activity (A549 [18]),Activity (A549 [19]),also measured
CCCS(=O)(=O)C12OC1C(=O)c1c(OC)ccc(OC)c1C2=O (configuration not stated),2.67%,inactive,2.59 µM,Active,inactive,inactive,inactive,Active,0.2%,68.59%,9.06%,Tde,Tde,inactive,Non-Toxic,Active,60.04%,Active,60.85%,11.61%,inhibition [20]: Tde; Activity (A549 [21]): Active; Activity [22]: Active; Activity [23]: Non-Toxic; Activity (A549 [24]): 10.31%; Activity (A549 [25]): 13.29%
CCCCCCCCCS(=O)(=O)C12OC1C(=O)c1c(OC)ccc(OC)c1C2=O (configuration not stated),3.03%,inactive,7.54 µM,Active,inactive,inactive,inactive,Active,7.87%,62.75%,7.18%,Tde,Tde,inactive,Non-Toxic,Active,59.58%,Active,61.21%,9.45%,inhibition [20]: Tde; Activity (A549 [21]): Active; Activity [22]: Active; Activity [23]: Non-Toxic; Activity (A549 [24]): 8.44%; Activity (A549 [25]): 8.15%
